The values below come from publication PMC10360211 (Science (New York, N.Y.), 2022).

The subject of one data set is α2AAR D79N mutant mice. Description: Tail flick. In kind it is in vivo. The settings on record: tail flick 50°C, versus WT. In outline: (§1)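 WT and α2AAR D79N mice were habituated for 1 h in cylinders and tested 30 min after s.c. dosing. The tail was immersed in a 50°C water bath to measure heat sensitivity. The experimenter was blind to treatment.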
In data set [1] the test system is mice. Description: Constipation assay. The settings on record: i.p.; morphine 10 mg/kg, dexmedetomidine 30 μg/kg, ‘9087 5 mg/kg; versus vehicle.
The subject of data set [2] is mice. Description: Rotarod motor test. In kind it is in vivo. In outline:
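Mice were first trained three times for 5 min on an accelerating rotating rod before any compound. They were then tested 30 min after s.c. dosing, with the experimenter blind to treatment.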

Data set [3] concerns the target T1, human α2AAR (Homo sapiens, UniProt P08913).
T1 sequence (P08913 1-465): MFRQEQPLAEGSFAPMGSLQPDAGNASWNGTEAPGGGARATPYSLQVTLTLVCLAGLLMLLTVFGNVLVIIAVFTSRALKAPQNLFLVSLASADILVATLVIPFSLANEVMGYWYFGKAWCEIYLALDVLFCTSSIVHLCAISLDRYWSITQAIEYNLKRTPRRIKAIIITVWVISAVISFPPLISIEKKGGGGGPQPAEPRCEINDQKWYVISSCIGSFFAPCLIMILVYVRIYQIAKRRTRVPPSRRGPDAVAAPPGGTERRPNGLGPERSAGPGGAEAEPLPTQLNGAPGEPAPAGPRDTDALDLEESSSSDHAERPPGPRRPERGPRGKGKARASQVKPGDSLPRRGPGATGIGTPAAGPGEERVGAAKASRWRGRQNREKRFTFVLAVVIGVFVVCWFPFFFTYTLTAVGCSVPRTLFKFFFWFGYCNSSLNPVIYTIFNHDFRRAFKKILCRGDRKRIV
The experiment in a line: Internalization assay with rGFP-CAAX and rGFP-FYVE biosensors. Type of data set: cell-based. The settings on record: for receptor internalization: both biosensors.

Data set [4] addresses T1, human α2AAR. Description: ebBRET-based EMTA G protein and β-arrestin coupling panel. Type of data set: cell-based. In outline:
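ebBRET in HEK293SL cells transfected with premixed biosensor DNA plus α2AAR using PEI (3:1). DNA was 0.57 μg, or 1 μg total for G12/13, and cells were seeded at 3.5×10^4 cells/well for 48 h. Gα activation was read as translocation of RlucII-tagged effectors (p63-RhoGEF for Gq/11, Rap1-GAP for Gi/o, PDZ-RhoGEF for G12/13) to rGFP-CAAX. β-arrestin-1/2-RlucII was also read against rGFP-CAAX. Cells sat in Tyrode HEPES 1 h, then received increasing compound concentrations 10 min at 37°C, with 1 μM Prolume purple for the final 6 min.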

The target in data set [5] is α2AAR D128^3.32 mutant receptors (Homo sapiens, UniProt P08913, D128A). Type of data set: cell-based. The settings on record: D128^3.32A versus wild type.
Data set [6] concerns α2AAR D128^3.32 mutant receptors. In kind it is cell-based, human.
A further data set has as its target T2, murine α2AAR (Mus musculus, UniProt Q01338).
T2 sequence (Q01338 1-465): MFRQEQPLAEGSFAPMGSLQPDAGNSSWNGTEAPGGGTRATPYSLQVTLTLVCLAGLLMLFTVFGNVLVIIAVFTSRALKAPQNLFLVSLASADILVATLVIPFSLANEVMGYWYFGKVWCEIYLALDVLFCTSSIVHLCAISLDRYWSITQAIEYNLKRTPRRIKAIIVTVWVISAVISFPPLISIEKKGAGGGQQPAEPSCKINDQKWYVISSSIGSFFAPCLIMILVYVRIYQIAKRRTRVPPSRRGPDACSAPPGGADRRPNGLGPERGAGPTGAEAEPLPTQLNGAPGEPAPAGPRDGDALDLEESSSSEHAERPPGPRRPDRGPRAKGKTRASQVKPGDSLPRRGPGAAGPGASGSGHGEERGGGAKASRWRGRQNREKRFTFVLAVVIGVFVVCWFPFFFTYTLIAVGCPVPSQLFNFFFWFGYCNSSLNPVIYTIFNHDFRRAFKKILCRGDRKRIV
The experiment in a line: Radioligand binding, murine α2AAR. The settings on record: read-out: Kd of radioligand; saturation, HEK293T membranes.

Data set [7] concerns the target T1, human α2AAR. Description: Radioligand binding, human α2AAR. The settings on record: read-out: Kd of radioligand; saturation, HEK293T membranes.
Another data set has as its target T3, human α2BAR (Homo sapiens, UniProt P18089).
T3 sequence (P18089 1-450): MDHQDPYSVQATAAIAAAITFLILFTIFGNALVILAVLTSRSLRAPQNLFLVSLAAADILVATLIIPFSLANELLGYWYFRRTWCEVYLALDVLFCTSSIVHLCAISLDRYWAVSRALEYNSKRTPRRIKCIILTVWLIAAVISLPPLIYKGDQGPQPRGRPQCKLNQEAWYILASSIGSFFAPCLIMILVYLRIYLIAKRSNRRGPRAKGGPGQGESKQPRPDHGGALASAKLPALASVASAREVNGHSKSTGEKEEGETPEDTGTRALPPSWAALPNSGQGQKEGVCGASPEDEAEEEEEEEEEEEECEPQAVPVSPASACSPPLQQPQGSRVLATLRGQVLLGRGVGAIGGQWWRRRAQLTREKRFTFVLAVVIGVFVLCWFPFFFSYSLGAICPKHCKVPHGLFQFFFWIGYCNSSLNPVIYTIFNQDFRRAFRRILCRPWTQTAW
Description: Radioligand binding, human α2BAR. The note with it: read-out: Kd of radioligand; saturation, HEK293T membranes.

Another data set concerns the target T4, human α2C (Homo sapiens, UniProt P18825).
T4 sequence (P18825 1-462): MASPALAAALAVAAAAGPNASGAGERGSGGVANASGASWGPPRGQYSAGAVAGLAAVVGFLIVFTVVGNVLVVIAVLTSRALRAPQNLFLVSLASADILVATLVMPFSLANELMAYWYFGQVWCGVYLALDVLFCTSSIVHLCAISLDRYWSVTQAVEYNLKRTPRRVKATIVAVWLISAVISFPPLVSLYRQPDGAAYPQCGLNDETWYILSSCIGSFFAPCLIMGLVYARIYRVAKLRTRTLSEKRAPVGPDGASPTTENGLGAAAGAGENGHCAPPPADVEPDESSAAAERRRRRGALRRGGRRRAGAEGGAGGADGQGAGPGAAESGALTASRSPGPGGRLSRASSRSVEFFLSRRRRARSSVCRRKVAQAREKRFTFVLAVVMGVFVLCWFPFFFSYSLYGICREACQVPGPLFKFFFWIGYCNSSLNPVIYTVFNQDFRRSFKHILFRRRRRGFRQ
The experiment in a line: Radioligand binding, α2C. The settings on record: read-out: Kd of radioligand; saturation, HEK293T membranes.

In data set [8] the test system is mice. Description: Tail flick. The settings on record: tail flick 50°C, s.c. In kind it is in vivo. In outline:
as §1

A short description of data set [9]: Metabolic stability in rat liver microsomes. Type of data set: in vitro ADME. The note with it: male rat liver microsomes, 1 hour, 20 μM. In outline:
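Pooled male Sprague Dawley rat liver microsomes (0.25 mg protein per tube) were incubated with test compound or a positive control (20 µM final). Buffer was 50 mM Tris, 5 mM MgCl2, pH 7.4. Incubation was at 37°C on a rotating carousel.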

The subject of data set [10] is spared nerve injury (SNI) mice. The experiment in a line: SNI model of neuropathic pain, mechanical. Type of data set: in vivo. Put shortly: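 Spared nerve injury: under isoflurane, two of the three sciatic nerve branches were ligated and transected distally, leaving the sural nerve intact. Testing was done 7–14 days after injury. Atipamezole (2 mg/kg i.p.) was given 15 min before s.c. agonist, and testing followed 30 min after agonist. Hindpaw thresholds were measured with von Frey filaments by the up-down method, by a blinded experimenter.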

A short description of a further data set: Pharmacokinetics in mice. Type of data set: in vivo. The note with it: 10-mg/kg i.v. and 30-mg/kg p.o. Put shortly: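 C57BL/6 mice were dosed 10 mg/kg i.v. or 30 mg/kg p.o., with vehicle-dosed groups alongside. One analogue was formulated in 20% v/v HβCD in saline. Sparse sampling used three mice per time point (one for vehicle). Blood was drawn from the orbital sinus into K3EDTA under tribromoethanol (150 mg/kg i.p.), and plasma was spun at 4000 rpm, 10 min, 4°C. Brain was homogenised in ice-cold PBS. Samples were analysed by HPLC-MS/MS; values below LLOQ were set to zero.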

Data set [11] concerns the target T1, human α2AAR. The experiment in a line: Gαi BRET G protein activation assay. In kind it is cell-based. In outline:
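HEK293T cells were co-transfected with α2AAR, Gαi1-RLucII, Gβ1 and Gγ2-GFP10. After 48 h the medium was replaced with PBS and cells were stimulated with ligand for 10 min at 37°C. Coelenterazine 400a (2.5 µM final) was added 5 min before reading. BRET was taken as acceptor/donor emission (515/410 nm) and normalised to buffer (0%) and maximal norepinephrine (100%). There were 3–17 experiments, each in duplicate. Receptor surface expression was checked by anti-FLAG ELISA.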
For orientation: Bioluminescence resonance energy transfer reports proximity on the nanometre scale.

The next data set has as its system naïve (uninjured) mice. The experiment in a line: Mechanical withdrawal thresholds in naïve mice. In kind it is in vivo. The settings on record: 5 mg/kg s.c. In outline:
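Uninjured mice were habituated for 1 h in Plexiglas cylinders and tested 30 min after s.c. dosing. Hindpaw mechanical thresholds were found with von Frey filaments by the up-down method. The experimenter was blind to treatment, and animals were randomly assigned to compound or vehicle.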

Each structure is given as a SMILES string. “Also recorded” adds a separate entry of the source. Like-named read-outs stand apart in the source and are kept apart here.

Chain of α2AAR D128^3.32 mutant receptors (Homo sapiens, UniProt P08913, D128A) (P08913 whole entry D128A): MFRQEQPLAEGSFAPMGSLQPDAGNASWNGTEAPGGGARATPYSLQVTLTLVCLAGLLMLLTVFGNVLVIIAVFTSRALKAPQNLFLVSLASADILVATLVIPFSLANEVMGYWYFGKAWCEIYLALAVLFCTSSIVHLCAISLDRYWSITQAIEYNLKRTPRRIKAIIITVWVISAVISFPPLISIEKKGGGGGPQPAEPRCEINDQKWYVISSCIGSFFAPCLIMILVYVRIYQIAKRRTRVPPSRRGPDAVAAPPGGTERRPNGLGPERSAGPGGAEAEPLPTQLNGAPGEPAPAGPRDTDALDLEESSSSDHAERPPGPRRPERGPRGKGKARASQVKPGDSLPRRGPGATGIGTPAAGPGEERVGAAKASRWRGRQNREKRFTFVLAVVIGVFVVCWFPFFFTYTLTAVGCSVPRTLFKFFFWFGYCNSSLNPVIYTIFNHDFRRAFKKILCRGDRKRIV

Consider `CN1CC[C@]23c4c5ccc(O)c4O[C@H]2[C@@H](O)C=C[C@H]3[C@H]1C5` [morphine], for which, in the data set with α2AAR D79N mutant mice, the “analgesia in D79N mutant mice” value is on record as “does not affect; also recorded: not significantly altered by the mutation”. The “constipation, accumulated pellets over 6 hours” value in the data set on mice [1] is reported as “induced constipation”.
For `Cc1cccc([C@H](C)c2cnc[nH]2)c1C` [dexmedetomidine], the “motor impairment and sedation” value is “complete sedation; also recorded: full sedation” in the data set with mice [2]; “significant impairment and complete sedation at higher doses” with mice [2] (listed as DEX). Moreover, the “analgesia in D79N mutant mice” value is “no longer induced analgesia in the mutant mice” in the data set on α2AAR D79N mutant mice and “substantially decreases the analgesia” in the data set on α2AAR D79N mutant mice (listed as DEX). Moreover, the receptor internalization result at human α2AAR [3] is “about half of this response”. For the same molecule, the “G protein and β-arrestin subtype signaling profile” value at human α2AAR [4] is “strongly activated multiple additional G proteins and β-arrestins”. Also, in data set [5], the “Gi EC50 fold higher” value is listed as 170,000 fold. Besides, the “Gi activation and β-arrestin recruitment on substitutions to D128^3.32” value in [6] is given as “almost complete loss”.
Take `Brc1c(NC2=NCCN2)ccc2nccnc12` [brimonidine]: the receptor internalization entry on human α2AAR [3] is on record as “comparable responses for both biosensors”. In addition, at human α2AAR [4], the “G protein and β-arrestin subtype signaling profile” value is “strongly activated multiple additional G proteins and β-arrestins”.
As for `COC1(C2=NCCN2)COc2ccccc2O1` (centres unmarked) [[^3H]RX82,1002], the Kd (commonly the constant that tells how readily two partners part at equilibrium) was determined as 1.8 ± 0.61 nM at murine α2AAR, 0.54 ± 0.024 nM on human α2AAR [7], 2.3 ± 0.52 nM on human α2BAR and 0.58 ± 0.11 nM on human α2C.
Take `NC[C@H](O)c1ccc(O)c(O)c1` [norepinephrine]: on human α2AAR [3], the receptor internalization result is reported as “comparable responses for both biosensors”. The “G protein and β-arrestin subtype signaling profile” value on human α2AAR [4] is “strongly activated multiple additional G proteins and β-arrestins”. In data set [6], the “Gi activation and β-arrestin recruitment on substitutions to D128^3.32” value is reported as “almost complete loss”.
Turning to `Clc1ccc2cccc(Nc3ccncc3)c2c1` [PS75], the withdrawal latencies entry with mice [8] was “increased withdrawal latencies”. The “motor impairment and sedation” value in the data set with mice [2] was “did not have an effect on the rotarod test; also recorded: do not cause sedation or motor impairment at analgesic doses”. For the same molecule, in the data set with α2AAR D79N mutant mice, the “analgesia in D79N mutant mice” value is “substantially decreases the analgesia” and the “reduction of analgesia in D79N mutant mice” value was over 50%. For the same molecule, the metabolic stability entry in data set [9] is “remain largely unmodified”. Besides, the “effect of atipamezole on the agonist's effect” value in data set [10] (atipamezole 2 mg/kg i.p. 15 min before agonist) was “partially reversed”. Further, the “effect on mechanical thresholds / allodynia” value in data set [10] (s.c.) is given as “completely reversed the mechanical hypersensitivity”. Moreover, the receptor internalization entry at human α2AAR [3] is given as “negligible receptor internalization”. In addition, the “disappearance of α2AARs from the plasma membrane” value on human α2AAR [3] (α2AAR-RlucII/rGFP-CAAX biosensor) is listed as “no effect”. The “relocalization of the receptors in endosomes” value at human α2AAR [3] (α2AAR-RlucII/rGFP-FYVE biosensor) is “marginal effect at the highest concentrations”. The “oral bioavailability” value in the data set “Pharmacokinetics in mice” was “fully bio-available”. Further, the “increased potency compared with ‘9087” value on human α2AAR [11] (Gi activation) came to 11 fold. For the same molecule, on human α2AAR [11] (Gαi BRET, % of norepinephrine response), the “Emax, Gi activation” value worked out at 82%. In addition, the EC50 (as a rule, the midpoint of the concentration-response curve) on human α2AAR [11] (abstract) was determined as 4.8 nM. The “G protein and β-arrestin subtype signaling profile” value on human α2AAR [4] was “preferentially activated Gi, Go, and Gz (Gi/o/z) signaling; also recorded: retained the preferential signaling through the Gi/o versus other G protein families and β-arrestins”. The “baseline mechanical withdrawal thresholds” value in the data set with naïve (uninjured) mice was “did increase the mechanical thresholds”.
